Data taken from ChEMBL document CHEMBL5661979, “Pharmacological inhibition of BMK1 suppresses tumor growth through promyelocytic leukemia protein” (Cancer Cell, 2010).

Assays:
[1] = molecular target: Casein kinase I isoform alpha (Homo sapiens, UniProt P48729); test: Inhibition of CK1alpha in human HeLa cells lysate pre incubated for 15 mins followed by ATP acyl phosphate probe addition and measured after 10 mins by LC-MS/MS analysis; type: subcellular
[2] = molecular target: Serine/threonine-protein kinase 4 (Homo sapiens, UniProt Q13043); test: Inhibition of MST1 in human HeLa cells lysate pre incubated for 15 mins followed by ATP acyl phosphate probe addition and measured after 10 mins by LC-MS/MS analysis; type: subcellular
[3] = molecular target: 1-phosphatidylinositol 3-phosphate 5-kinase (Homo sapiens, UniProt Q9Y2I7); test: Inhibition of PIP5K3 in human HeLa cells lysate pre incubated for 15 mins followed by ATP acyl phosphate probe addition and measured after 10 mins by LC-MS/MS analysis; type: subcellular
[4] = molecular target: Calcium/calmodulin-dependent protein kinase type 1D (Homo sapiens, UniProt Q8IU85); test: Inhibition of CAMK1d in human HeLa cells lysate pre incubated for 15 mins followed by ADP acyl phosphate probe addition and measured after 10 mins by LC-MS/MS analysis; type: subcellular
Procedure, shortened: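 KiNativ-type profiling in HeLa lysate (5 mg/mL total protein). Lysate preincubated 15 min with inhibitor at 50, 10, 2, 0.8 or 0 μM, then ATP or ADP acylphosphate probe added (5 μM final) for 10 min. Reaction stopped with urea and analysed by targeted MS, using up to four fragment ions per kinase peptide-probe conjugate. % inhibition calculated against untreated lysate. Duplicate reactions.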

[5] = molecular target: Cyclin-dependent kinase 13 (Homo sapiens, UniProt Q14004); test: Inhibition of CHED in human HeLa cells lysate pre incubated for 15 mins followed by ADP acyl phosphate probe addition and measured after 10 mins by LC-MS/MS analysis; type: subcellular
Procedure, shortened: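 KiNativ profiling in HeLa lysate (5 mg/mL total protein). Lysate incubated 15 min with inhibitor at 50, 10, 2, 0.8 or 0 μM. ATP or ADP acylphosphate probe then added (5 μM final) and reacted 10 min. Reaction stopped with urea and analysed by targeted MS, using up to four fragment ions per kinase peptide-probe conjugate. % inhibition taken against untreated lysate. Run in duplicate.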

[6] = molecular target: Serine/threonine-protein kinase Chk2 (Homo sapiens, UniProt O96017); test: Inhibition of CHK2 in human HeLa cells lysate pre incubated for 15 mins followed by ADP acyl phosphate probe addition and measured after 10 mins by LC-MS/MS analysis; type: subcellular
IKK epsilon/TBK1 = IKK epsilon/TBK1 (Homo sapiens, UniProt Q14164+Q9UHD2); test: Inhibition of IKKE/TBK1 in human HeLa cells lysate pre incubated for 15 mins followed by ADP acyl phosphate probe addition and measured after 10 mins by LC-MS/MS analysis; type: subcellular
[7] = Inhibition of MAP3K2/MAP3K3 in human HeLa cells lysate at 50 uM pre incubated for 15 mins followed by ADP acyl phosphate probe addition and measured after 10 mins by LC-MS/MS analysis relative to control; details: 25 min, condition cancer
[8] = molecular target: Ribosomal protein S6 kinase alpha-5 (Homo sapiens, UniProt O75582); test: Inhibition of MSK1 domain 1 in human HeLa cells lysate at 2 uM pre incubated for 15 mins followed by ADP acyl phosphate probe addition and measured after 10 mins by LC-MS/MS analysis relative to control; type: subcellular; details: time 25.0 min
Chain of Ribosomal protein S6 kinase alpha-5 (O75582 whole entry, looked up, the tested form may be a part, canonical isoform): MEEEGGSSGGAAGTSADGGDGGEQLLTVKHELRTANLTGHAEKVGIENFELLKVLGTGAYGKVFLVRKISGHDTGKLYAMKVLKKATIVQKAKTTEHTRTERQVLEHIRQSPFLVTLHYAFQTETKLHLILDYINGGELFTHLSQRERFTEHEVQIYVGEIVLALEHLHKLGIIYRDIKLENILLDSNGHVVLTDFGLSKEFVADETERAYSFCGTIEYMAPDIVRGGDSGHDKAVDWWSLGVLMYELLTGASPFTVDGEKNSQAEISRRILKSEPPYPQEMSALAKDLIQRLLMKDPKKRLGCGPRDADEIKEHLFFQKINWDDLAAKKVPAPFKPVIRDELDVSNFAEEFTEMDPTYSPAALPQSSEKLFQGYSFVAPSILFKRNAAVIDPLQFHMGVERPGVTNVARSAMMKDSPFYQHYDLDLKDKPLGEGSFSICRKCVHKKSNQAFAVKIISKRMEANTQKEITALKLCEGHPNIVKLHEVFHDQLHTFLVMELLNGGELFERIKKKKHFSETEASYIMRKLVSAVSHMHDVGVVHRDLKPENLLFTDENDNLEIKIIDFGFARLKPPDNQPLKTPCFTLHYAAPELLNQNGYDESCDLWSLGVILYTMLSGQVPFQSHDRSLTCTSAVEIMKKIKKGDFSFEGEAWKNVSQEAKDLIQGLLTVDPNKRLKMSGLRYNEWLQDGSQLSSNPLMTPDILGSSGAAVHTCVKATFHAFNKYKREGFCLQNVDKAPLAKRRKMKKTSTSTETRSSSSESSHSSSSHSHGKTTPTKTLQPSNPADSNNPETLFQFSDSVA

[9] = molecular target: T1, Glycogen synthase kinase-3 beta (Homo sapiens, UniProt P49841); test: Inhibition of GSK3B isoform 2 in human HeLa cells lysate at 2 uM pre incubated for 15 mins followed by ADP acyl phosphate probe addition and measured after 10 mins by LC-MS/MS analysis relative to control; type: subcellular; details: time 25.0 min
T1 sequence (P49841 whole entry, looked up, canonical isoform): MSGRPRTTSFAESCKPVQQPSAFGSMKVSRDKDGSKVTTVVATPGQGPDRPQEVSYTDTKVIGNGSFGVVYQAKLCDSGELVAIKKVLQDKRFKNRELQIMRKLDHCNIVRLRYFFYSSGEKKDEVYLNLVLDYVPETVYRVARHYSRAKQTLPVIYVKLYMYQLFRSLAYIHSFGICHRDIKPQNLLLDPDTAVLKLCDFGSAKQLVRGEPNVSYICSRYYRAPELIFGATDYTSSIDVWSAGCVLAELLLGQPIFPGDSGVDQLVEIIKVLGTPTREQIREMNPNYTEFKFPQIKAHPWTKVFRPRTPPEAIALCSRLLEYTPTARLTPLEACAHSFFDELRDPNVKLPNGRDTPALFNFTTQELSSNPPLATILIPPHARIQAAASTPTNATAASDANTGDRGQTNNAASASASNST

[10] = molecular target: T2, Rho-associated protein kinase (Homo sapiens, UniProt O75116+Q13464); test: Inhibition of ROCK1/2 in human HeLa cells lysate at 50 uM pre incubated for 15 mins followed by ATP acyl phosphate probe addition and measured after 10 mins by LC-MS/MS analysis relative to control; type: subcellular; details: time 25.0 min
T2 sequence (O75116 whole entry, looked up): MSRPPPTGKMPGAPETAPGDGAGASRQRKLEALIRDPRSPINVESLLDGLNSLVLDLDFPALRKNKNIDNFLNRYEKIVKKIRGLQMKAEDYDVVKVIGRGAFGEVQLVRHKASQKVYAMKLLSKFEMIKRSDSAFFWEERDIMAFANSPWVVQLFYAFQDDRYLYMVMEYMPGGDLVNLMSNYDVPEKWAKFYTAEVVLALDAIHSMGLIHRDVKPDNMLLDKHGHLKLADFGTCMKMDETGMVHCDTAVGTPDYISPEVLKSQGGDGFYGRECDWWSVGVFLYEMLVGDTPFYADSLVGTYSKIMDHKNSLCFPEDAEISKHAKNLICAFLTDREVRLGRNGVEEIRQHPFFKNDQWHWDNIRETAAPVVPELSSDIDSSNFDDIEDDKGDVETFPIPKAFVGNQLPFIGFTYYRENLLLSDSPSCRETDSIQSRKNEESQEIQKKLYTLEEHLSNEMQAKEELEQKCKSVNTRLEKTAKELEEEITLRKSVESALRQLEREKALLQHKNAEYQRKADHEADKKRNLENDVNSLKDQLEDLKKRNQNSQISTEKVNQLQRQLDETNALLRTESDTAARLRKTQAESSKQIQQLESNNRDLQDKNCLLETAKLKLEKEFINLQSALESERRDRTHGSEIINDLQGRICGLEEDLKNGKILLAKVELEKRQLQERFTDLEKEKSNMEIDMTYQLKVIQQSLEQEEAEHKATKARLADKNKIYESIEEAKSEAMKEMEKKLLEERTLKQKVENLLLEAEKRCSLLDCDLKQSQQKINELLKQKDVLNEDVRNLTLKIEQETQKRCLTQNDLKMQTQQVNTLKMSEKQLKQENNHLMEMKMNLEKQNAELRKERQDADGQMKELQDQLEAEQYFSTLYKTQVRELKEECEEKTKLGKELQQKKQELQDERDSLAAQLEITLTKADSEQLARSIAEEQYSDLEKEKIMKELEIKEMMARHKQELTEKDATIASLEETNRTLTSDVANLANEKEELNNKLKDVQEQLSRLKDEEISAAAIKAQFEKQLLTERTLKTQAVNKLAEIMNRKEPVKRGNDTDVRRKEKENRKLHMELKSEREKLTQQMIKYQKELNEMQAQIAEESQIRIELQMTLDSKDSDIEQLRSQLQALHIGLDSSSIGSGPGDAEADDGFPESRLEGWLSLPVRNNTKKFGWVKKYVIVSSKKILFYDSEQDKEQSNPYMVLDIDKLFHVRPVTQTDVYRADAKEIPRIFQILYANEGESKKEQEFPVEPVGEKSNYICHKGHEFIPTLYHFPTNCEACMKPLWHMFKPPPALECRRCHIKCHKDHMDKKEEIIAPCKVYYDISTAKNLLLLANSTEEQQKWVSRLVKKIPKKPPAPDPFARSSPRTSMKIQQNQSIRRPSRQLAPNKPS
T2 sequence (Q13464 whole entry, looked up): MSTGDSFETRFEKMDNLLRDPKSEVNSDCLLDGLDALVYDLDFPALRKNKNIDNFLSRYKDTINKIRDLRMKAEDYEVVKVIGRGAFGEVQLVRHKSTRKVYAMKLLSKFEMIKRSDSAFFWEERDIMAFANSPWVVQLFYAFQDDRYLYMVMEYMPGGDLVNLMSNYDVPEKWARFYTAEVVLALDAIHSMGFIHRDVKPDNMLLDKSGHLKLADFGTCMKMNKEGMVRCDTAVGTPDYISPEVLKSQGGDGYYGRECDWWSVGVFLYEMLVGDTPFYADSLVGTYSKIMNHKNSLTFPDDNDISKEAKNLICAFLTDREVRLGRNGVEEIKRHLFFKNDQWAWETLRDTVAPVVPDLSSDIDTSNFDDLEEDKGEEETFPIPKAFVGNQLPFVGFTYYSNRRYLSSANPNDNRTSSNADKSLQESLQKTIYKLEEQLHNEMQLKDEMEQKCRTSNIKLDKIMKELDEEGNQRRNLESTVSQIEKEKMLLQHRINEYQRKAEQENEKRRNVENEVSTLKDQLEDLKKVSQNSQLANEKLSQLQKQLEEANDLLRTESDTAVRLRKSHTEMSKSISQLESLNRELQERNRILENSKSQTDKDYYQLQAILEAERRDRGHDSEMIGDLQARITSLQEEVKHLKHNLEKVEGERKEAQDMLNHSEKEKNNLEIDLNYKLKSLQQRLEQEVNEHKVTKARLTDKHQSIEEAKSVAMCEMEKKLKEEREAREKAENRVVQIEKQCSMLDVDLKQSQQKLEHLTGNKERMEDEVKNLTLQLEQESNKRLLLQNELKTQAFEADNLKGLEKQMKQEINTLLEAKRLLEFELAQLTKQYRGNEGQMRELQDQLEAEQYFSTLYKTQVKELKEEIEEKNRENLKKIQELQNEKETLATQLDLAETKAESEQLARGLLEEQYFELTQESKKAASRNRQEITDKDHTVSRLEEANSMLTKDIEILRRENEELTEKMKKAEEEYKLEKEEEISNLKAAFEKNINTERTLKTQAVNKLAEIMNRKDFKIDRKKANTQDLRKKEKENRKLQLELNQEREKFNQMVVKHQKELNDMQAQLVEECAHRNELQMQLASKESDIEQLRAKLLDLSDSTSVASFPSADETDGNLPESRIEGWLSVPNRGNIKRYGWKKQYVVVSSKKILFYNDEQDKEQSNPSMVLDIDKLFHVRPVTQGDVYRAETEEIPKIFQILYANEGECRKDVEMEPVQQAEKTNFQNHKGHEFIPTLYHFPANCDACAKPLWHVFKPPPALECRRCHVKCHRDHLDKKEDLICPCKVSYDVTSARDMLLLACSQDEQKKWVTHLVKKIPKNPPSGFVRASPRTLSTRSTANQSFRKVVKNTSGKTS

[11] = molecular target: T3, Scaffold protein ILK (Homo sapiens) (UniProt Q13418); test: Inhibition of ILK in human HeLa cells lysate at 50 uM pre incubated for 15 mins followed by ATP acyl phosphate probe addition and measured after 10 mins by LC-MS/MS analysis relative to control; type: subcellular; details: time 25.0 min
T3 sequence (whole entry): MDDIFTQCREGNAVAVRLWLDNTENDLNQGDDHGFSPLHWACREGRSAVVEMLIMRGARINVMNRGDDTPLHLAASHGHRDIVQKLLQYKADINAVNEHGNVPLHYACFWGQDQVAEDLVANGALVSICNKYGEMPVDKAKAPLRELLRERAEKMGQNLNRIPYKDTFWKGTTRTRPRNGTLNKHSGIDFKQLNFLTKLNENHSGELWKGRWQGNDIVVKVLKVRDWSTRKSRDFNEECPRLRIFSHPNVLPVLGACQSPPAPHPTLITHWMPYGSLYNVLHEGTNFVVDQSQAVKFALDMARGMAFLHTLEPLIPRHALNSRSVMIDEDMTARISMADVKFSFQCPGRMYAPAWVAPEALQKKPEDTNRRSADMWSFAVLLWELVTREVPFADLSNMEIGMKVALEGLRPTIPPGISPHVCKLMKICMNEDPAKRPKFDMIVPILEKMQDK

[12] = molecular target: T1, Glycogen synthase kinase-3 beta; test: Inhibition of GSK3B isoform 2 in human HeLa cells lysate at 10 uM pre incubated for 15 mins followed by ATP acyl phosphate probe addition and measured after 10 mins by LC-MS/MS analysis relative to control; type: subcellular; details: time 25.0 min
[13] = molecular target: Tyrosine-protein kinase Fer (Homo sapiens, UniProt P16591); test: Inhibition of FER in human HeLa cells lysate at 10 uM pre incubated for 15 mins followed by ATP acyl phosphate probe addition and measured after 10 mins by LC-MS/MS analysis relative to control; type: subcellular; details: time 25.0 min
Chain of Tyrosine-protein kinase Fer (P16591 whole entry, looked up): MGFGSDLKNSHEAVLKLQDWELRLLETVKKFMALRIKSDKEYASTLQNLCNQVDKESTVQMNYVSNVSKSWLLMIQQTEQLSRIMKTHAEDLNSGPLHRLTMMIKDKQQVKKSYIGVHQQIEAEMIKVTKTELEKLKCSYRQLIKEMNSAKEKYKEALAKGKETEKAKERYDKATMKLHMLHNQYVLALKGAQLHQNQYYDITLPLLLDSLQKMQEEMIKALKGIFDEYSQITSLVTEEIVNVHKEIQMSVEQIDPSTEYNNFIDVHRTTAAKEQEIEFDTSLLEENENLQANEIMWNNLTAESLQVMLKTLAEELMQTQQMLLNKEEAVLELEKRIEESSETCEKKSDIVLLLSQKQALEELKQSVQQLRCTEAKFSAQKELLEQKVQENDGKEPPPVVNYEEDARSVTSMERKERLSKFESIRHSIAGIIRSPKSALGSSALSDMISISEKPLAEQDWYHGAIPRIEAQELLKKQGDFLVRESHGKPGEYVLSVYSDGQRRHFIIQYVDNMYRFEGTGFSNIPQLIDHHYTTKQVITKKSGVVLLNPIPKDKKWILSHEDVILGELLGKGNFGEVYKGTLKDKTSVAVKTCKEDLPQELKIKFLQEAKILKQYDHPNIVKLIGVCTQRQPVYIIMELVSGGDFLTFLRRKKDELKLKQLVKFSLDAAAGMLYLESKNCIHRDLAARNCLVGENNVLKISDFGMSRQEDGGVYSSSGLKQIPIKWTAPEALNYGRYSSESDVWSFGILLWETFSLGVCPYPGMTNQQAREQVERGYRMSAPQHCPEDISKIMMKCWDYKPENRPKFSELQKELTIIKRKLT

eIF-2-alpha kinase GCN2 = eIF-2-alpha kinase GCN2 (Homo sapiens, UniProt Q9P2K8); test: Inhibition of GCN2 in human HeLa cells lysate at 10 uM pre incubated for 15 mins followed by ATP acyl phosphate probe addition and measured after 10 mins by LC-MS/MS analysis relative to control; type: subcellular; details: time 25.0 min
[14] = molecular target: STE20-like serine/threonine-protein kinase (Homo sapiens, UniProt Q9H2G2); test: Inhibition of SLK in human HeLa cells lysate at 2 uM pre incubated for 15 mins followed by ATP acyl phosphate probe addition and measured after 10 mins by LC-MS/MS analysis relative to control; type: subcellular; details: time 25.0 min
[15] = molecular target: Tyrosine-protein kinase ABL (Homo sapiens, UniProt P00519+P42684); test: Inhibition of ABL1/2 in human HeLa cells lysate at 2 uM pre incubated for 15 mins followed by ATP acyl phosphate probe addition and measured after 10 mins by LC-MS/MS analysis relative to control; type: subcellular; details: time 25.0 min
Procedure, shortened: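 HeLa cell lysates (5 mg/mL total protein) were preincubated with inhibitor at 0, 0.8, 2, 10 or 50 μM for 15 min. ATP or ADP acylphosphate probe was then added (5 μM final) for 10 min, and reactions were stopped with urea. Up to four fragment ions per kinase probe-peptide were quantified by targeted MS. % inhibition was taken relative to untreated lysate. Run in duplicate.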

[16] = Inhibition of KHS1/2 in human HeLa cells lysate at 2 uM pre incubated for 15 mins followed by ATP acyl phosphate probe addition and measured after 10 mins by LC-MS/MS analysis relative to control; details: 25 min, condition cancer
[17] = molecular target: T2, Rho-associated protein kinase; test: Inhibition of ROCK1/2 in human HeLa cells lysate at 2 uM pre incubated for 15 mins followed by ATP acyl phosphate probe addition and measured after 10 mins by LC-MS/MS analysis relative to control; type: subcellular; details: time 25.0 min

Structure (SMILES): CCOc1cc(N2CCC(O)CC2)ccc1Nc1ncc2c(n1)N(C)c1ccccc1C(=O)N2C
- IC50 [1]: > 50 µM
- IC50 [2]: > 50 µM
- IC50 [3]: > 50 µM
- IC50 [4]: > 50 µM
- IC50 [5]: > 50 µM
- IC50 [6]: > 50 µM
- IC50 (IKK epsilon/TBK1): > 50 µM
- inhibition at 50 µM [7]: -14.5%
- inhibition [8]: 21.5%
- inhibition [9]: 18.5%
- inhibition [10]: -3%
- inhibition [11]: -6.7%
- inhibition [12]: -7.8%
- inhibition [13]: 0%
- inhibition (eIF-2-alpha kinase GCN2): -0.6%
- inhibition [14]: -6.5%
- inhibition [15]: 11.5%
- inhibition at 2 µM [16]: -8.6%
- inhibition [17]: 0.1%
